The source made the active and inactive calls. No cut-off for these calls is given here.
Assay: Antioxidant activity assessed as DPPH radical scavenging activity at 100 ug/ml measured after 30 mins
Format: functional
In short: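 DPPH radical scavenging with compounds at 100 µg/mL; mixture incubated at room temperature for 30 min, absorbance read at 517 nm; ascorbic acid as reference inhibitor; percentage activity given as mean ± SEM.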

Row | Compound | Activity
1 | CC(=O)NC(=S)Nc1ccc(S(=O)(=O)Nc2ncccn2)cc1 | inactive
2 | O=C(NC(=S)Nc1ccc(S(=O)(=O)Nc2ncccn2)cc1)c1ccc(F)cc1 | inactive
3 | COc1ccc(C(=O)NC(=S)Nc2ccc(S(=O)(=O)Nc3ncccn3)cc2)cc1 | inactive
4 | CCCCCCC(=O)NC(=S)Nc1ccc(S(=O)(=O)Nc2ncccn2)cc1 | inactive
5 | O=C1O[C@H]([C@@H](O)CO)C(O)=C1O | Active
6 | O=C(NC(=S)Nc1ccc(S(=O)(=O)Nc2ncccn2)cc1)c1ccc(Cl)cc1 | inactive
7 | O=C(NC(=S)Nc1ccc(S(=O)(=O)Nc2ncccn2)cc1)c1ccccc1Cl | inactive
8 | O=C(NC(=S)Nc1ccc(S(=O)(=O)Nc2ncccn2)cc1)c1ccc(Cl)cc1Cl | Active
9 | O=C(NC(=S)Nc1ccc(S(=O)(=O)Nc2ncccn2)cc1)c1cc([N+](=O)[O-])cc([N+](=O)[O-])c1 | Active
10 | CCCC(=O)NC(=S)Nc1ccc(S(=O)(=O)Nc2ncccn2)cc1 | inactive
11 | CCCCCCCC(=O)NC(=S)Nc1ccc(S(=O)(=O)Nc2ncccn2)cc1 | inactive

Source: ChEMBL document CHEMBL4118259, “Synthesis of sulfadiazinyl acyl/aryl thiourea derivatives as calf intestinal alkaline phosphatase inhibitors, pharmacokinetic properties, lead optimization, Lineweaver-Burk plot evaluation and binding analysis” (Bioorg Med Chem, 2018)
